The text below walks through data of ChEMBL document CHEMBL1128284, “Synthesis and in vitro activity of 17 beta-(N-alkyl/arylformamido)- and 17 beta-[(N-alkyl/aryl)alkyl/arylamido]-4-methyl-4-aza-3-oxo-5 alpha-androstan-3-ones as inhibitors of human 5 alpha-reductases and antagonists of the androgen receptor” (J Med Chem, 1995).

In experiment [1] the target is T1, 3-oxo-5-alpha-steroid 4-dehydrogenase 2 (Homo sapiens, UniProt P31213).
T1 sequence (P31213 whole entry): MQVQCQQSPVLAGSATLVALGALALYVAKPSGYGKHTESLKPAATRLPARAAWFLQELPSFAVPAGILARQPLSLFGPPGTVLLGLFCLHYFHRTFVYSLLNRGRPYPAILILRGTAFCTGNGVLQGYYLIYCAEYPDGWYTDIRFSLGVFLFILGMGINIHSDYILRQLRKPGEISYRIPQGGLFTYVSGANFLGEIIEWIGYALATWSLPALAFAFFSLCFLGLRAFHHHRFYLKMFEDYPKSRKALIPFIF
In words: In vitro inhibition of human steroid 5-alpha-reductase type 2 in SW-13-transfected cells. The format is cell-based. The essentials:
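Homogenate of SW-13 cells transfected with human type II 5α-reductase cDNA; 5 nM [3H]androstenedione, 500 μM NADPH, 50 mM Tris HCl pH 7.5 with 20% glycerol, 1 mM EDTA; 60 min, 37 °C. Ether extraction with steroid carriers, TLC, radioactivity counted; androstanedione formed as % of control.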

The target in experiment [2] is T2, 3-oxo-5-alpha-steroid 4-dehydrogenase 1 (Homo sapiens, UniProt P18405).
T2 sequence (P18405 whole entry): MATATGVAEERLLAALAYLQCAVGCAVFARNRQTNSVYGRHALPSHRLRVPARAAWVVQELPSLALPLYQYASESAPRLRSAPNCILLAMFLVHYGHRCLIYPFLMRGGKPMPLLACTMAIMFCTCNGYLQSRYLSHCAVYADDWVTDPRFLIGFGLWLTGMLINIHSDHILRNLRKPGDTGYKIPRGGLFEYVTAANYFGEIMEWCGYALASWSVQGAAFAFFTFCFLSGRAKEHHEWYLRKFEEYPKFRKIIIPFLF
In words: In vitro inhibition of human steroid 5-alpha-reductase type I in Du-145 cells. It is filed as cell-based. The essentials:
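Intact DU-145 cells (passages 60–90), 100000 cells/well, adhered 24 h; compounds in ethanol diluted in DMEM/2% charcoal-adsorbed FBS with 5 nM [3H]androstenedione, 24 h at 37 °C, 5% CO2. Ether extraction, TLC, radioactivity; androstanedione, androsterone, epiandrosterone formed as % of control.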

What is called IC50 is the concentration at which inhibition is half-maximal. Lower therefore signals greater potency. In the case of `CN1C(=O)CC[C@]2(C)C3CC[C@@]4(C)C(CC[C@@H]4N(C=O)Cc4ccccc4)C3CC[C@@H]12` (stereo partly specified), the IC50 in experiment [1] is more than 100 nM; in experiment [2], 5.63 nM.

As for `CC(C)CN(C=O)[C@H]1CCC2C3CC[C@H]4N(C)C(=O)CC[C@]4(C)C3CC[C@@]21C` (stereo partly specified), the IC50 in experiment [1] was more than 100 nM; in experiment [2], 7.31 nM.

For `CCCCCN(C(=O)CCCCBr)[C@H]1CCC2C3CC[C@H]4N(C)C(=O)CC[C@]4(C)C3CC[C@@]21C` (stereo partly specified), the IC50 in experiment [1] came to 1000 nM; in experiment [2], 2.42 nM.

Regarding `CN1C(=O)CC[C@]2(C)C3CC[C@@]4(C)C(CC[C@@H]4N(C(=O)c4ccccc4)c4ccccc4)C3CC[C@@H]12` (stereo partly specified), the IC50 came to 3.75 nM in experiment [1] and 2.93 nM in experiment [2].

As to `COc1ccc(N(C(=O)C(C)C)[C@H]2CCC3C4CC[C@H]5N(C)C(=O)CC[C@]5(C)C4CC[C@@]32C)cc1` (stereo partly specified), the IC50 is more than 100 nM in experiment [1] and 5.44 nM in experiment [2].

Take `CC(C)CCN(C=O)[C@H]1CCC2C3CC[C@H]4N(C)C(=O)CC[C@]4(C)C3CC[C@@]21C` (stereo partly specified): the half-maximal inhibitory concentration (IC50) in experiment [1] was more than 100 nM; in experiment [2] it was 2.19 nM.

As to `CN(C=O)[C@H]1CCC2C3CC[C@H]4NC(=O)CC[C@]4(C)C3CC[C@@]21C` (stereo partly specified), the IC50 in experiment [1] was more than 1000 nM; in experiment [2], 3700 nM.

For `CN(C=O)[C@H]1CCC2C3CC[C@H]4NC(=O)C=C[C@]4(C)C3CC[C@@]21C` (stereo partly specified), the half-inhibitory concentration (IC50) in experiment [1] is more than 1000 nM; in experiment [2], 207 nM.

Turning to `CC(C)C(=O)N(c1ccccc1)[C@H]1CCC2C3CC[C@H]4N(C)C(=O)CC[C@]4(C)C3CC[C@@]21C` (stereo partly specified), the 50% inhibitory concentration (IC50) in experiment [1] came to 582 nM; in experiment [2], 10.5 nM.

Take `CN1C(=O)CC[C@]2(C)C3CC[C@@]4(C)C(CC[C@@H]4N(C=O)C4CC4)C3CC[C@@H]12` (stereo partly specified): the IC50 in experiment [1] is more than 100 nM.

For the compound `CN1C(=O)CC[C@]2(C)C3CC[C@@]4(C)C(CC[C@@H]4N(C=O)C4CCCCC4)C3CC[C@@H]12` (stereo partly specified), the IC50 in experiment [1] is more than 100 nM.

With `CC(C)C(=O)N(c1ccc([N+](=O)[O-])c(C(F)(F)F)c1)[C@H]1CCC2C3CC[C@H]4N(C)C(=O)CC[C@]4(C)C3CC[C@@]21C` (stereo partly specified), the IC50 in experiment [1] was more than 1000 nM; in experiment [2] it was 59.8 nM.

`CCCCCN(C(=O)CCCC)[C@H]1CCC2C3CC[C@H]4N(C)C(=O)CC[C@]4(C)C3CC[C@@]21C` (stereo partly specified): the IC50 in experiment [1] is more than 100 nM; in experiment [2] it was 1.77 nM.

As for `CN(C=O)[C@H]1CCC2C3CC[C@H]4N(C)C(=O)CC[C@]4(C)C3CC[C@@]21C` (stereo partly specified), in experiment [1], the IC50 was 1000 nM. That is a single-digit micromolar value.

For `CCCCCN(C(=O)CCC)[C@H]1CCC2C3CC[C@H]4N(C)C(=O)CC[C@]4(C)C3CC[C@@]21C` (stereo partly specified), the IC50 in experiment [1] is more than 100 nM; in experiment [2] it was 3.31 nM.

As for `COc1ccc(N(C(=O)c2ccccc2)[C@H]2CCC3C4CC[C@H]5N(C)C(=O)CC[C@]5(C)C4CC[C@@]32C)cc1` (stereo partly specified), the results for the IC50 in experiment [1] and in experiment [2] were more than 1000 nM and 2.11 nM, respectively.

As for `CCCCCN(C=O)[C@H]1CCC2C3CC[C@H]4N(C)C(=O)CC[C@]4(C)C3CC[C@@]21C` (stereo partly specified), the IC50 in experiment [1] was more than 100 nM; in experiment [2], 0.91 nM.

With `CCCN(C=O)[C@H]1CCC2C3CC[C@H]4N(C)C(=O)CC[C@]4(C)C3CC[C@@]21C` (stereo partly specified), the results for the IC50 in experiment [1] and in experiment [2] were more than 100 nM and 5.08 nM, respectively.

In the case of `CCCCCCCCN(C=O)[C@H]1CCC2C3CC[C@H]4N(C)C(=O)CC[C@]4(C)C3CC[C@@]21C` (stereo partly specified), the results for the IC50 in experiment [1] and in experiment [2] were 18.4 nM and 16.9 nM, respectively.

On to `CCCCCN(C(=O)c1ccccc1)[C@H]1CCC2C3CC[C@H]4N(C)C(=O)CC[C@]4(C)C3CC[C@@]21C` (stereo partly specified), for which the IC50 in experiment [1] is more than 100 nM; in experiment [2], 3.22 nM.

As for `CN1C(=O)CC[C@@]2(C)C1=CCC1C2CC[C@@]2(C)C1CC[C@@H]2N(C)C=O` (stereo partly specified), the IC50 in experiment [1] was more than 1000 nM; in experiment [2], 1900 nM.

Take `CCCCN(C=O)[C@H]1CCC2C3CC[C@H]4N(C)C(=O)CC[C@]4(C)C3CC[C@@]21C` (stereo partly specified): the IC50 in experiment [1] was more than 100 nM; in experiment [2], 3.05 nM.

`CCN(CC)C(=O)[C@H]1CC[C@H]2[C@@H]3CC[C@H]4N(C)C(=O)CC[C@]4(C)[C@H]3CC[C@]12C`: the IC50 in experiment [1] was determined as 7.48 nM; in experiment [2] it was 4.14 nM.

In the case of `CC(C)N(C=O)[C@H]1CCC2C3CC[C@H]4N(C)C(=O)CC[C@]4(C)C3CC[C@@]21C` (stereo partly specified), the IC50 in experiment [1] is more than 100 nM; in experiment [2] it was 9.53 nM.

Consider `CCCCCCCN(C=O)[C@H]1CCC2C3CC[C@H]4N(C)C(=O)CC[C@]4(C)C3CC[C@@]21C` (stereo partly specified), for which the IC50 was found to be 14 nM in experiment [1] and 9.57 nM in experiment [2].

Consider `CC(C)(C)NC(=O)[C@H]1CC[C@H]2[C@@H]3CC[C@H]4NC(=O)C=C[C@]4(C)[C@H]3CC[C@]12C` [FINASTERIDE], for which the figures for the IC50 in experiment [1] and in experiment [2] were 4.53 nM and 26.3 nM, respectively.

Take `CN1C(=O)CC[C@]2(C)C3CC[C@@]4(C)C(CC[C@@H]4N(C=O)CCC(C)(C)C)C3CC[C@@H]12` (stereo partly specified): the IC50 in experiment [1] was more than 100 nM; in experiment [2] it was 2.35 nM.

In the case of `CC(C)C(=O)N(c1ccc([N+](=O)[O-])cc1)[C@H]1CCC2C3CC[C@H]4N(C)C(=O)CC[C@]4(C)C3CC[C@@]21C` (stereo partly specified), the figures for the IC50 in experiment [1] and in experiment [2] were more than 1000 nM and 32.8 nM, respectively.

In experiment [1], `CCC(CC)N(C=O)[C@H]1CCC2C3CC[C@H]4N(C)C(=O)CC[C@]4(C)C3CC[C@@]21C` (stereo partly specified) showed an IC50 of more than 100 nM.

As to `CCCCCN(C(=O)CC)[C@H]1CCC2C3CC[C@H]4N(C)C(=O)CC[C@]4(C)C3CC[C@@]21C` (stereo partly specified), the results for the IC50 in experiment [1] and in experiment [2] were more than 100 nM and 4.56 nM, respectively.

As for `CN(C=O)[C@H]1CCC2C3CC[C@H]4N(C)C(=O)C=C[C@]4(C)C3CC[C@@]21C` (stereo partly specified), the IC50 was more than 1000 nM in experiment [1] and 124 nM in experiment [2].

`CCCCN(C(C)=O)[C@H]1CCC2C3CC[C@H]4N(C)C(=O)CC[C@]4(C)C3CC[C@@]21C` (stereo partly specified) returned an IC50 in experiment [1] of more than 100 nM.

`CCCCCCN(C=O)[C@H]1CCC2C3CC[C@H]4N(C)C(=O)CC[C@]4(C)C3CC[C@@]21C` (stereo partly specified): the IC50 in experiment [1] is more than 100 nM; in experiment [2] it was 7.25 nM.
